{"source": "paper PMC8427777", "about": "(ACS Omega, 2021)", "molecules": {"B1": {"name": "Vilobelimab: anti-C5a antibody (antibody, chains of the INN, looked up, V domains shown)", "VH": "QVQLQQSGPQLVRPGTSVKISCKASGYSFTTFWMDWVKQRPGQGLEWIGRIDPSDSESRLDQRFKDRATLTVDKSSSTVYMQLSSPTSEDSAVYYCARGNDGYYGFAYWGQGTLVTVSS", "VL": "DIVLTQSPASLAVSLGQRATISCKASQSVDYDGDSYMKWYQQKPGQPPKLLIYAASNLQSGIPARFSGSGSGTDFTLNIHPVEEEDAATYYCQQSNEDPYTFGGGTKLEIK"}, "B2": {"name": "SR3, native NT-peptide of C5aR1 (Met1-Lys28) (peptide, UniProt P21730 1-28, looked up)", "peptide": "MDSFNYTTPDYGHYDDKDTLDLNTPVDK"}, "B3": {"name": "SR1, ECL2 peptide of C5aR1 (Tyr174-Arg198) (peptide, UniProt P21730 174-198, looked up)", "peptide": "acyl-YRVVREEYFPPKVLSGVDYSHDKRR-NH2", "modifications": "reading uncertain"}, "B4": {"name": "C5a: cationic proinflammatory glycoprotein, complement anaphylatoxin; ligand of C5aR1 (protein)", "chain": "TLQKKIEEIAAKYKHSVVKKCCYDGACVNNDETCEQRAARISLGPRCIKAFTECCVVASQLRANISHKDMQLGR"}, "B5": {"name": "SR5, Tyr/Ala mutant NT-peptide of C5aR1 (Met1-Lys28) (peptide, UniProt P21730 1-28, looked up)", "peptide": "MDSFNATTPDAGHADDKDTLDLNTPVDK"}}, "key": {"[1]": {"system": "C5a", "test": "Effect of prednisone on SR3–C5a interaction by CD", "type": "binding, human", "details": "0.5 μM PDN, 0.35 μM SR3, 0.1 μM C5a, PBS, 25 °C; preliminary"}, "[2]": {"test": "Conformational analysis of free peptides by CD", "type": "physicochemical", "details": "1 μM, PBS pH ∼7.4, 25 °C; compared with SR3"}, "[3]": {"target": "T1, recombinant human C5a (Homo sapiens, UniProt P01031)", "T1 sequence (P01031 678-751 limits assumed)": "B4 chain", "test": "CD titration of NT-peptides against recombinant human C5a", "type": "binding", "method_in_brief": "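Far-UV CD at 25°C in filtered, degassed 1× PBS (pH ∼ 7.4). Recombinant human C5a was held at 0.1 μM and NT-peptides (native Met1-Lys28 sequence or mutants) at 0–1 μM. Samples were incubated ≥1 h at 4°C, each prepared and read separately, with at least three scans (1 s time constant, 1 nm step). Free-peptide signal was subtracted, and data were converted to mean residue ellipticity, normalized and fitted by nonlinear regression for affinity.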"}, "[4]": {"test": "Intrinsic tyrosine fluorescence of free peptides", "type": "physicochemical", "details": "at the working concentrations, 1× PBS pH ∼ 7.4, 25 °C"}, "[5]": {"target": "T1, recombinant human C5a", "test": "Two-site fluorescence study: ECL2 peptide", "type": "binding", "details": "0.5–1 μM SR1", "method_in_brief": "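Two-site fluorescence: 0.1 μM C5a was preincubated with 0.5 μM NT-peptide and titrated with 0–1 μM ECL2 peptide. Readings were taken in 1× PBS (pH ∼ 7.4) at 25°C, with excitation at 278–280 nm, emission at 290–450 nm and 5 nm slits. Three scans were averaged and the free-peptide signal was subtracted.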"}, "[6]": {"details": "up to 100 μM, in solution; ref not given (\"has been reported\"); cited from earlier work"}, "[7]": {"target": "T1, recombinant human C5a", "test": "Two-site CD study: ECL2 peptide", "type": "binding", "method_in_brief": "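Two-site CD: 0.1 μM recombinant human C5a was preincubated with 0.5 μM NT-peptide, then titrated with 0–1 μM ECL2 peptide. Far-UV CD was run at 25°C in 1× PBS (pH ∼ 7.4), with at least three scans (1 s time constant, 1 nm step). Each sample was prepared and read separately, and the signal of the corresponding free peptides was subtracted.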"}, "[8]": {"system": "COVID-19", "details": "anti-C5a antibody; cited from earlier work"}, "[9]": {"target": "T2, recombinant human C5a (human, UniProt P01031 678-751)", "T2 sequence (looked up)": "B4 chain", "test": "circular dichroism titration + other fluorescence titration"}, "[10]": {"target": "T2, recombinant human C5a", "test": "circular dichroism titration + other fluorescence titration", "remark": "listed apart in the source"}, "[11]": {"system": "C5aR1", "details": "cited from earlier work"}}, "note": "“Also recorded” adds a separate entry of the source. Like-named read-outs stand apart in the source and are kept apart here. acyl = not defined here"}
{"molecule": "C[C@]12C=CC(=O)C=C1CC[C@@H]1[C@@H]2C(=O)C[C@@]2(C)[C@H]1CC[C@]2(O)C(=O)CO", "note": "[PDN, prednisone]", "values": [{"measurement": "response of PDN-preincubated C5a to SR3 compared to free C5a", "setting": "[1]", "value": "comparatively weaker response"}]}
{"molecule": "SR4 (MASFNYTTPAYGHYAAKATLDLNTPVAK)", "values": [{"measurement": "effect of alanine mutations on conformational ordering", "setting": "[2]", "value": "can potentially affect the overall conformational ordering"}, {"measurement": "change of CD signal / conformation of C5a", "setting": "[3]; 0.1 μM C5a, 0-1 μM peptide, PBS pH ∼ 7.4, 25 °C", "value": "robust conformational alteration"}, {"measurement": "binding affinity toward C5a in words", "setting": "[3]; CD and fluorescence titration studies taken together (A1 and A2)", "value": "could not be obtained reliably; also recorded: did not demonstrate a quantifiable binding affinity"}, {"measurement": "intrinsic fluorescence", "setting": "[4]", "value": "very negligible"}]}
{"molecule": "SR1: native ECL2 sequence of C5aR1 (Tyr174-Arg198), acylated and amidated, carrying Cys188/Ser mutation (acyl-YRVVREEYFPPKVLSGVDYSHDKRR-NH2; reading uncertain)", "values": [{"measurement": "fluorescence response, C5a preincubated with SR3 or SR5", "setting": "[5]; 0.1 μM C5a + 0.5 μM SR3 or SR5", "value": "consistent with the observation made in the CD; also recorded: modest change in fluorescence intensity"}, {"measurement": "fluorescence response, C5a preincubated with SR4", "setting": "[5]; 0.1 μM C5a + 0.5 μM SR4", "value": "quenched appreciably"}, {"measurement": "CD signature of free ECL2 peptide", "setting": "[6]", "value": "twisted short-stranded β-hairpin-like conformation"}, {"measurement": "CD response, C5a preincubated with SR3, 0.5 μM SR1", "setting": "[7]; 0.1 μM C5a + 0.5 μM SR3, PBS, 25 °C, 0.5 μM SR1", "value": "substantially enhanced the CD signal"}, {"measurement": "CD response, C5a preincubated with SR3, 1 μM SR1 (vs 0.5 μM)", "setting": "[7]; 0.1 μM C5a + 0.5 μM SR3, PBS, 25 °C, 1 μM SR1", "value": "did not change further"}, {"measurement": "CD response, C5a preincubated with SR4", "setting": "[7]; 0.1 μM C5a + 0.5 μM SR4, compared to the C5a–SR3/C5a–SR5 system", "value": "relatively strong conformational response"}]}
{"molecule": "B1", "values": [{"measurement": "outcome in COVID-19 treatment", "setting": "[8]", "value": "favorable outcome"}]}
{"molecule": "B2", "values": [{"measurement": "Kd", "setting": "[9]", "value": "126 to 193", "unit": "nM"}]}
{"molecule": "B3", "values": [{"measurement": "binding result", "setting": "[10]", "value": "binds"}]}
{"molecule": "B4", "values": [{"measurement": "potency toward C5aR1", "setting": "[11]", "value": "nanomolar to picomolar potency"}, {"measurement": "potency toward C5aR1", "setting": "[11]; native-like conditions", "value": "picomolar–nanomolar potency"}]}
{"molecule": "B5", "values": [{"measurement": "Kd", "setting": "[9]", "value": "105 to 123", "unit": "nM"}]}
